# Compound activity from PubChem.
# A selection: hits, their analogues and other compounds. The true share with any hit is near 2%.
# Ecoli rRNA inh: inhibits bacterial ribosomal RNA function over humanized ribosomes; E. coli WT GFP vs humanized-ribosome RFP mutants, fluorescence, 24 h; active compounds read low; DMSO median 0, no signal -100; GFP signal change (wild-type ribosome), % (no concentration beside the values); actives 1.6% (n = 350,000);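 active means significant combined selectivity score with lowered wild-type GFP, culture density cut under 30%, mutant RFP and density less affected; inactive means any of these conditions unmet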
# RAD54 inh: RAD54 (human) branch migration inhibition; Q92698; RAD54 Holliday junction branch migration, FAM/BHQ fluorescence; inhibition, % at 10.4 µM; actives 0.14% (n = 360,000);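 active means mean normalized replicate activity at least 40 and at least half of replicates scoring 40 or more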;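 further: 0% = median of neutral control wells and 100% = median of positive control wells; inhibitors cause a drop in the FAM fluorescence signal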
# Target sequence (Q92698 whole entry, looked up): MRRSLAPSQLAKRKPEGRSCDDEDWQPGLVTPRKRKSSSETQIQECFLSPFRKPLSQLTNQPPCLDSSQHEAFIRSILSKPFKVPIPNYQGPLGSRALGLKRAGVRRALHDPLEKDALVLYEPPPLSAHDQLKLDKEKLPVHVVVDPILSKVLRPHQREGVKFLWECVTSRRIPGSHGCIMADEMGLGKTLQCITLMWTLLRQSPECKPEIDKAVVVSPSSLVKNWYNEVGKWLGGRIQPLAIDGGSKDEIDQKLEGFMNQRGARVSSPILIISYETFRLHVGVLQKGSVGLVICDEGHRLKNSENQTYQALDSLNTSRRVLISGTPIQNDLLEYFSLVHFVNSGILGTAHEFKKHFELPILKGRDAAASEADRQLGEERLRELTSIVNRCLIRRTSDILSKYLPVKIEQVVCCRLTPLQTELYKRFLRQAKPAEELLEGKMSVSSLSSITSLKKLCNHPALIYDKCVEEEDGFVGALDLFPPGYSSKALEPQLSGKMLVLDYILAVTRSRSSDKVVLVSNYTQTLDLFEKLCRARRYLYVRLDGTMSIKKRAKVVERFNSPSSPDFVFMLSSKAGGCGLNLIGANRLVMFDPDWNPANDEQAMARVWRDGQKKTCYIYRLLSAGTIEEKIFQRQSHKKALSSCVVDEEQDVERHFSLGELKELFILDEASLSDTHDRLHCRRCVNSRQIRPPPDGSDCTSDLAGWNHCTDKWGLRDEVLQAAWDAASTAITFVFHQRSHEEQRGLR
# RAD52 anneal inh: RAD52 (human) annealing inhibition; actives 0.46% (n = 360,000); AID 651710; inhibition, % at 18.7 µM; recombinant RAD52 DNA annealing, FRET fluorescence;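 active means every replicate showing at least 50% inhibition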
# Xi reactivation: X-chromosome reactivation activator; XiGFP mouse fibroblasts, % GFP-positive cells imaging, 3 d; cells co-treated with 5-aza-dC sensitizer; scaled so ellipticine positive control = 100%; activation, % at 7.58 µM; actives 0.055% (n = 360,000);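 active means mean normalized replicate activation at least 10% and every replicate at or above 10%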;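 further: 0% = median of on-plate neutral control wells and 100% = ellipticine 6 µM median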
#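 Assay system – SV40-immortalized XiGFP fibroblast cells, line 68-5-11 · Buffer or medium – DMEM supplemented with 5-aza-dC as sensitizing agent · Dosing – one concentration, pinned · Benchmarks – positive control ellipticine, 6 µM final · Times – 3 days compound exposure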
# E-sel inducer: E-selectin induction on HUVECs; activation, % at 7.58 µM; P16581; AID 686992; actives 0.37% (n = 260,000); HUVEC E-selectin immunofluorescence imaging; normalized: neutral wells 0, TNF-alpha wells 100;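 active means mean E-selectin-positive cell signal at least 10% of the positive control, reached in at least 60% of replicates, without over 20% cell loss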
#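 Assay system: HUVEC primary endothelial cells. Input: 3,000 HUVEC seeded per well. Doses: one compound dose added by pin transfer. Read-out basis: % PE-positive cells. Benchmarks: TNF-alpha high, DMSO low. Detection: immunofluorescence imaging. Buffer or medium: EGM-2, gelatin.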
# PglD inh: inhibitors of Campylobacter jejuni PglD acetyltransferase; purified PglD enzyme, DTNB colorimetric CoA detection; actives 0.098% (n = 360,000); inhibition, % at 12.5 µM; in the data active means inhibition above about 16%, passing the limit was not always enough
# The depositor's hits bear a star; nt = no result shown.
SMILES,Ecoli rRNA inh,RAD54 inh,RAD52 anneal inh,Xi reactivation,E-sel inducer,PglD inh
CO[C@H]1CN(C)C(=O)c2ccc(NC(=O)NC(C)C)cc2OC[C@H](C)N(Cc2ccccn2)C[C@H]1C,1,1,0,0,0,0
COc1ccc2c(=O)c(C(=O)NCCc3ccccc3)c[nH]c2c1,-27*,2,-9,0,0,0
CC(C)NC(=O)N(C)C[C@@H]1Oc2ccc(NC(=O)NC3CCCCC3)cc2CC(=O)N([C@@H](C)CO)C[C@@H]1C,4,9,10,0,nt,-5
NNC(=O)c1ccc(COc2ccc3ccccc3c2)o1,-25*,nt,-17,0,0,nt
CCOc1ccc(NC(=O)CNC(=O)c2ccc(OC)cc2)cc1,11,nt,-7,0,73*,nt
C[C@@H]1CN([C@H](C)CO)C(=O)Cc2cc(NS(=O)(=O)c3cn(C)cn3)ccc2O[C@H]1CN(C)Cc1ccc(C(F)(F)F)cc1,1,6,-2,0,3,3
O=C(C[C@@H]1CC[C@H]2[C@@H](COC[C@H](O)CN2C(=O)c2ccc(F)cc2)O1)Nc1ccc(-c2ccccc2)cc1,1,-3,-140,3,38*,-3
CN(C)CC#Cc1ccc([C@@H]2[C@@H](CO)N3CCCCN(C(=O)Nc4ccc(F)cc4)C[C@@H]23)cc1,0,-3,16,0,1,8
Cc1ccc(-n2c(O)c(C=Nc3ccccc3-c3n[nH]c(=S)[nH]c3=O)c3ccccc3c2=O)cc1C,-38*,nt,-15,0,nt,nt
Cc1nc(N/N=C/c2cccc(F)c2)cc(N2CCOCC2)n1,-3,4,7,0,0,-29
O=C(NCC[C@H]1CC[C@@H](NS(=O)(=O)c2ccc(F)cc2)[C@H](CO)O1)c1ccccc1F,1,nt,-3,0,0,nt
COc1cccc(S(=O)(=O)N[C@H]2CC[C@H](CC(=O)NCc3ccncc3)O[C@@H]2CO)c1,4,-1,8,0,0,0
CC(C)CC#Cc1ccc2c(c1)O[C@@H](CN(C)C(=O)CN(C)C)[C@@H](C)CN([C@H](C)CO)S2(=O)=O,6,7,30,0,0,1
O=C(COc1ccccc1Cl)NC(=S)N1CCc2ccccc21,-52*,nt,-28,nt,nt,nt
C[C@@H]1CN([C@H](C)CO)C(=O)Cc2cc(NC(=O)Nc3cccc4ccccc34)ccc2O[C@H]1CN(C)Cc1ccc(-c2ccccc2)cc1,3,nt,7,0,0,nt
Cc1ccc(S(=O)(=O)Nc2cc(S(=O)(=O)N3CCCCC3)ccc2N2CCOCC2)cc1,10,nt,-13,0,32*,nt
Cc1ccc(S(=O)(=O)N(C)C[C@H]2Oc3ccc(NC(=O)Nc4cccc5ccccc45)cc3C(=O)N([C@@H](C)CO)C[C@H]2C)cc1,2,nt,nt,0,1,nt
COc1ccc2cc(-c3[nH]ncc3CN3CCCC3c3nonc3C)ccc2c1 (stereo unspecified),-23*,-3,-73,0,nt,-2
COc1ccc(C(=O)N/N=C/c2ccc(OC)c(CN3CCCc4ccccc43)c2)cc1,nt,2,nt,nt,nt,-2
